Measurements published in publication PMC3145891 (Naunyn-Schmiedeberg's Archives of Pharmacology, 2011).
Several values for one entry are separate records, joined by “and”; a condition that tells them apart may be missing. Identical values can stand only once. Entries after “also recorded” stand apart in the source; their conditions may differ. Each block holds one compound with its values, some of them ahead of it.

Legend:
[1] = tested on: cAMP antibody (ENZO cAMP-EIA); test: ENZO cAMP-EIA, acetylation protocol; format: binding; conditions: for Specificity ENZO cAMP-EIA: EC50cAMP/EC50Analog, acetylated
[2] = tested on: cAMP antibody (IBL cAMP-RIA); test: IBL cAMP-RIA; format: binding; conditions: for Specificity IBL cAMP-RIA: EC50cAMP/EC50Analog
[3] = tested on: cAMP and cGMP antibodies of the tested immunoassays; test: Interference with the tested cAMP and cGMP immunoassays; format: binding
[4] = tested on: cGMP antibody (ENZO cGMP-EIA); test: ENZO cGMP-EIA, acetylation protocol; format: binding; conditions: for Specificity ENZO cGMP-EIA: EC50cGMP/EC50Analog, acetylated
[5] = tested on: cGMP antibody (IBL cGMP-RIA); test: IBL cGMP-RIA; format: binding; conditions: for Specificity IBL cGMP-RIA: EC50cGMP/EC50Analog; for Binding constant relative to cGMP: IBL cGMP-RIA
[6] = tested on: cGMP antibody (Cayman cGMP-EIA); test: Cayman cGMP-EIA; format: binding; conditions: EC50cGMP/EC50Analog
[7] = tested on: cGMP antibody (ENZO cGMP-EIA); test: ENZO cGMP-EIA, non-acetylated; format: binding; conditions: non-acetylated cGMP-EIA from ENZO
[8] = tested on: PKG Iβ; conditions: ref Poppe et al. (2008); cited from earlier work
[9] = tested on: cAMP antibody (ENZO cAMP-EIA); test: ENZO cAMP-EIA, non-acetylated; format: binding; conditions: non-acetylated cAMP-EIA from ENZO
[10] = tested on: human platelets; test: Cell membrane permeability in washed human platelets; format: in vitro ADME; conditions: for Diffusion into the cell, result in words: compounds with log Kw < 1; for cNMP conc. inside platelets (% of external): washed human platelets, 37°C, normally 20 min; for Time to equilibrium of inside/outside concentration: platelets, Fig. 1b
Procedure, shortened: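 Human blood from medication-free donors was collected into citrate–EGTA buffer. Platelet-rich plasma (300×g) was pelleted (380×g), washed in Hepes buffer pH 7.4 and used at 3 × 10^8 platelets/ml. Cells were exposed to analogs at 37°C, normally for 20 min or over a time course. They were lysed in […] buffer pH 8.1 with 1 mM IBMX on ice, then freeze/thaw and needle disruption. Lyophilized supernatant went to EIA, assuming a 5.2 fl cell volume.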

[11] = tested on: CHO cells; test: Cell membrane permeability in CHO cells; format: in vitro ADME, Chinese hamster; conditions: serum-free medium, normally 20 min
Procedure, shortened: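 CHO cells were grown in DMEM with 10% FBS and 1% penicillin/streptomycin at 37°C, 5% CO2. Cells were exposed to various analog concentrations in serum-free medium, normally for 20 min, then PBS-washed. Lysis used hypotonic buffer on ice for 30 min, scraping, liquid-nitrogen freeze/thaw and needle disruption. Cleared supernatant was lyophilized for EIA. Intracellular concentration assumed a 1.5 pl cell volume; % permeability = intracellular/extracellular […].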

[12] = tested on: PKA (VASP phosphorylation) in human platelets; test: VASP phosphorylation western blot, pVASP Ser-157; format: cell-based; conditions: for Concentration needed for comparable VASP phosphorylation (PKA activation): pVASP antibody 5C6
Procedure, shortened: (§1)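 Washed human platelets were exposed to various analog concentrations for the indicated times. Protein extracts (10 µg) were run on 9% reducing SDS-PAGE and wet-blotted to nitrocellulose. Blots were blocked in 3% milk/Tris-saline-Tween and probed 1:10,000 with 16C2 (pVASP Ser-239, PKG site) or 5C6 (pVASP Ser-157, PKA site). HRP goat anti-mouse (1:5,000) and ECL gave detection.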

[13] = tested on: PKG (VASP phosphorylation) in human platelets; test: VASP phosphorylation western blot, pVASP Ser-239; format: cell-based; conditions: for Concentration for maximal VASP phosphorylation: after 20 min, pVASP antibody 16C2
Procedure, shortened: as §1

[14] = Lipophilicity; format: physicochemical; conditions: calculated from log Kw data, cGMP scale
[15] = tested on: PKA II; conditions: ref Poppe et al. (2008); cited from earlier work

SMILES: O=C(Nc1ncnc2c1ncn2[C@@H]1O[C@@H]2COP(=O)(O)OC2C1O)c1ccccc1 (stereo in doubt) [6-Bnz-cAMP, N^6-Benzoyladenosine-3`,5`- cyclic monophosphate]
Specificity ENZO cAMP-EIA [1]: 0.006
Specificity IBL cAMP-RIA [2]: 0.009

SMILES: CCCCCCC(C(C)O)n1cnc2c(N)ncnc21.Cl (centres unmarked) [EHNA, 3-(6-aminopurin-9-yl)nonan-2-ol hydrochloride]
Interference / cross-reaction with the tested immunoassays, result in words [3]: do not interfere

Relative binding EC50cGMP/EC50Analog [7]: 1.00
SMILES: Nc1nc2c(ncn2[C@@H]2O[C@@H]3COP(=O)(O)O[C@H]3[C@H]2O)c(=O)[nH]1 [cGMP, Guanosine- 3`,5`- cyclic monophosphate]
Specificity ENZO cGMP-EIA [4]: 1.00
Specificity IBL cGMP-RIA [5]: 1.00
Specificity Cayman cGMP-EIA [6]: 1.00
Activation PKG Iβ Ka [8]: 0.9 µM

SMILES: Nc1ncnc2c1nc(Br)n2C1OC2COP(O)(=S)OC2C1O (single isomer, unassigned) [Rp-8-Br-cAMPS, 8-Bromoadenosine-3`,5`- cyclic monophosphorothioate, Rp-isomer]
Specificity ENZO cAMP-EIA [1]: 0.003

SMILES: Nc1nc2c(ncn2[C@@H]2O[C@@H]3COP(O)(=S)O[C@H]3[C@H]2O)c(=O)[nH]1 (single isomer, unassigned) [Rp-cGMPS, Guanosine- 3`,5`- cyclic monophosphorothioate, Rp-isomer]
Specificity ENZO cGMP-EIA [4]: 0.0027
Specificity IBL cGMP-RIA [5]: 0.10

Relative binding EC50cAMP/EC50Analog [9]: 0.22
cNMP conc. inside platelets (% of external) [10]: 0.2 ± 0.3%
cNMP conc. inside CHO cells (% of external) [11]: 0.1 ± 0.2%
SMILES: Nc1ncnc2c1ncn2[C@H]1C[C@@H]2OP(=O)(O)OC[C@H]2O1 [2′-dcAMP, 2`- Deoxyadenosine- 3`,5`- cyclic monophosphate]
Specificity ENZO cAMP-EIA [1]: 0.034
Diffusion into the cell, result in words [10]: too hydrophilic for any diffusion into the cell
VASP phosphorylation (PKA site), result in words [12]: no VASP phosphorylation

SMILES: Nc1ncnc2c1nc(Sc1ccc(Cl)cc1)n2[C@@H]1O[C@@H]2COP(=O)(O)O[C@H]2[C@H]1O [8-pCPT-cAMP, 8-(4-Chlorophenylthio)adenosine-3`,5`- cyclic monophosphate]
Specificity ENZO cAMP-EIA [1]: 0.0005

SMILES: CO[C@@H]1[C@@H]2OP(=O)(O)OC[C@H]2O[C@H]1n1c(Sc2ccc(Cl)cc2)nc2c(N)ncnc21 [8-pCPT-2′-OMe-cAMP, 8-(4-Chlorophenylthio)-2`-O-methyladenosine-3`,5`- cyclic monophosphate]
Specificity ENZO cAMP-EIA [1]: 0.0003
Specificity ENZO cGMP-EIA [4]: 0.0002
Specificity IBL cAMP-RIA [2]: 0.0066
Specificity IBL cGMP-RIA [5]: <10^−4

Relative binding EC50cGMP/EC50Analog [7]: 0.08
cNMP conc. inside platelets (% of external) [10]: 30.9 ± 5.7%
cNMP conc. inside CHO cells (% of external) [11]: 24.1 ± 9.7%
SMILES: O=c1c2nc(Br)n([C@@H]3O[C@@H]4COP(=O)(O)O[C@H]4[C@H]3O)c2nc2[nH]c(-c3ccccc3)cn12 [8-Br-PET-cGMP, β-Phenyl-1,N^2-etheno-8-Bromoguanosine-3`,5`- cyclic monophosphate]
Specificity ENZO cGMP-EIA [4]: 0.10
Percent of the cGMP affinity to the antibody ([4]; ENZO cGMP-EIA): 10%
Specificity IBL cGMP-RIA [5]: 0.015
Concentration sufficient to activate PKG ([13]; human platelets, VASP phosphorylation): 0.25 µM
Activation PKG Iβ Ka [8]: 0.009 µM

SMILES: Cn1c(=O)c2[nH]cnc2n(C)c1=O [Theophylline, 1,3-dimethyl-7H-purine-2,6-dione]
Interference / cross-reaction with the tested immunoassays, result in words [3]: do not interfere

SMILES: Nc1ncnc2c1ncn2[C@@H]1O[C@@H]2COP(O)(=S)O[C@H]2[C@H]1O (single isomer, unassigned) [Rp-cAMPS, Adenosine- 3`,5`- cyclic monophosphorothioate, Rp-isomer]
Cross-reactivity in the cAMP-EIA, result in words [1]: strong cross-reactivity; also recorded: significant cross-reactivity
Specificity ENZO cAMP-EIA [1]: 0.68
Specificity IBL cAMP-RIA [2]: 0.67
Binding constant relative to cAMP ([2]; IBL cAMP-RIA): ~66%

Cross-reactivity / binding to the cGMP antibody in the EIA, result in words [4]: does not bind
Relative lipophilicity [14]: 200
SMILES: O=c1c2nc(Br)n([C@@H]3O[C@@H]4CO[P@@](O)(=S)O[C@H]4[C@H]3O)c2nc2[nH]c(-c3ccccc3)cn12 (single isomer, unassigned) [Rp-8-Br-PET-cGMPS]
Specificity ENZO cGMP-EIA [4]: 0.002
Specificity IBL cGMP-RIA [5]: 0.011

SMILES: Nc1ncnc2c1nc(Br)n2[C@@H]1O[C@@H]2COP(=O)(O)O[C@H]2[C@H]1O [8-Br-cAMP, 8-Bromoadenosine-3`,5`- cyclic monophosphate]
Specificity ENZO cAMP-EIA [1]: 0.004
Specificity IBL cAMP-RIA [2]: 0.026
Concentration needed for comparable VASP phosphorylation (PKA activation) [12]: 500 µM
Activation PKA II Ka [15]: 0.09 µM

SMILES: O[C@@H]1[C@@H]2OP(O)(=S)OC[C@H]2O[C@H]1n1cnc2cc(Cl)c(Cl)cc21 (single isomer, unassigned) [Sp-5,6-DCl-cBIMPS]
Specificity IBL cAMP-RIA [2]: 0.005
Concentration needed for comparable VASP phosphorylation (PKA activation) [12]: 100 µM
Activation PKA II Ka [15]: 0.12 µM

Cross-reactivity / binding to the cGMP antibody in the EIA, result in words [4]: strong cross-reactivity
Binding constant relative to cGMP [5]: ~30%
Time to equilibrium of inside/outside concentration [10]: 10 to 20 min
cNMP conc. inside platelets (% of external) [10]: 19.6 ± 4.7%
SMILES: Nc1nc2c(nc(Sc3ccc(Cl)cc3)n2C2O[C@@H]3COP(=O)(O)O[C@H]3[C@H]2O)c(=O)[nH]1 (stereo in doubt) [8-pCPT-cGMP, 8-(4-Chlorophenylthio)guanosine-3`,5`- cyclic monophosphate]
Specificity ENZO cGMP-EIA [4]: 2.40
Specificity IBL cGMP-RIA [5]: 0.30
Specificity Cayman cGMP-EIA [6]: 0.0008
Concentration for maximal VASP phosphorylation ([13]; human platelets): 50 µM
Activation PKG Iβ Ka [8]: 0.9 µM

Relative binding EC50cGMP/EC50Analog [7]: 2.2 and 2.21
cNMP conc. inside platelets (% of external) [10]: 0.5 ± 0.1%
cNMP conc. inside CHO cells (% of external) [11]: 0.3 ± 0.5%
SMILES: Nc1nc2c(ncn2[C@H]2C[C@@H]3OP(=O)(O)OC[C@H]3O2)c(=O)[nH]1 [2′-dcGMP, 2`- Deoxyguanosine- 3`,5`- cyclic monophosphate]
Specificity ENZO cGMP-EIA [4]: 0.052
Diffusion into the cell, result in words [10]: too hydrophilic for any diffusion into the cell
VASP phosphorylation (PKG site), result in words ([13]; concentrations up to 2 mM): no VASP phosphorylation
Activation PKG Iβ Ka [8]: 21 µM

SMILES: CC(C)Cn1c(=O)n(C)c(=O)c2[nH]cnc21 [IBMX, 3-Isobutyl-1-methylxanthine]
Specificity ENZO cAMP-EIA [1]: <10^−5
Specificity ENZO cGMP-EIA [4]: <10^−6
Specificity IBL cAMP-RIA [2]: <10^−4
Specificity IBL cGMP-RIA [5]: <10^−6
Specificity Cayman cGMP-EIA [6]: <10^−5
Interference / cross-reaction with the tested immunoassays, result in words [3]: do not interfere

SMILES: CCCC(=O)Nc1ncnc2c1ncn2[C@@H]1O[C@@H]2COP(=O)(O)O[C@H]2[C@H]1O [6-MB-cAMP, N^6-Monobutyryladenosine-3`,5`-cyclic monophosphate]
Specificity ENZO cAMP-EIA [1]: 0.004
Specificity IBL cAMP-RIA [2]: 0.012

Cross-reactivity / binding to the cGMP antibody in the EIA, result in words [4]: strong cross-reactivity
Binding constant relative to cGMP [5]: ~20%
Relative binding EC50cGMP/EC50Analog [7]: 6.40
Time to equilibrium of inside/outside concentration [10]: 10 to 20 min
cNMP conc. inside platelets (% of external) [10]: 12.1 ± 3.5%
cNMP conc. inside CHO cells (% of external) [11]: 13.5 ± 11.5%
SMILES: Nc1nc2c(nc(Br)n2[C@@H]2O[C@@H]3COP(=O)(O)O[C@H]3[C@H]2O)c(=O)[nH]1 [8-Br-cGMP, 8-Bromoguanosine-3`,5`- cyclic monophosphate]
Specificity ENZO cGMP-EIA [4]: 4.90
Specificity IBL cGMP-RIA [5]: 0.20
Concentration for maximal VASP phosphorylation ([13]; human platelets): 200 µM
Activation PKG Iβ Ka [8]: 1.0 µM
